# Reference: article PMC10993133 (iScience, 2024)
# Key:
# Format in all cases: cell-based, human
# MCF7 cells [1] = experiment: ROS generation; details: MCF7, 1 µM, 24 hrs, CM-H2DCFDA, n=4
# Procedure, shortened: (§1)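 MCF7 or MDAMB231 cells were treated 24 hrs with Dox or encapsulated test compound. Cells were scraped, pelleted and washed twice in chilled PBS, then loaded with CM-H2DCFDA (5 µM) in PBS for 20 min in the dark at 37°C. After washing, cells were lysed in PBS with 1% Tween 20. DCF fluorescence was read at ex 480/em 530 nm. Means ± S.E., n=4, versus vehicle control.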
# MCF7 cells [2] = experiment: DNA fragmentation assay; details: MCF7, 30 hrs exposure, agarose gel
# Procedure, shortened: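 MCF7 cells were seeded at 1 × 10^6 per well and exposed 30 hrs. They were lysed at RT in 0.5% Triton X-100, 15 mM EDTA, 20 mM Tris HCl. DNA was extracted with phenol/chloroform/isoamyl alcohol (25:24:1), then treated 1 hr with RNase (0.1 mg/mL) and proteinase K (1 mg/mL). It was precipitated overnight at −20°C with sodium acetate/ethanol, run on 2% agarose and stained with ethidium bromide.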
# MDAMB231 cells [3] = experiment: ROS generation; details: MDAMB231, 1 µM, 24 hrs, CM-H2DCFDA, n=4
# Procedure, shortened: as §1
# MDAMB231 cells [4] = experiment: Mitochondrial membrane potential; details: MDAMB231, 1 µM, 30 hrs, JC-1, n=4
# Procedure, shortened: (§2)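 MCF7 and MDAMB231 cells in DMEM with 10% FCS were treated 30 hrs with Dox or encapsulated test compound, then harvested. They were incubated with shaking in JC-1 (2.5 µg/mL) in PBS at 37°C for 30–35 min. Cells were washed three times for 5 min in cold PBS and resuspended. ΔΨM was taken as the 590/530 nm fluorescence ratio. Means ± S.E., n=4.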
# MCF7 cells [5] = experiment: Mitochondrial membrane potential; details: MCF7, 1 µM, 30 hrs, JC-1, n=4
# Procedure, shortened: as §2
smiles,measurement,setting,value
"COc1cccc2c1C(=O)c1c(O)c3c(c(O)c1C2=O)C[C@@](O)(C(=O)CO)C[C@@H]3O[C@H]1C[C@H](N)[C@H](O)[C@H](C)O1 [Dox, doxorubicin]",increase of intracellular ROS levels,MCF7 cells [1],comparable
same,DNA damage (DNA laddering),MCF7 cells [2],resulted in DNA damage
same,increase of intracellular ROS levels,MDAMB231 cells [3],comparable
same,mitochondrial membrane potential (ΔΨM),MDAMB231 cells [4],loss of mitochondrial membrane potential
same,mitochondrial membrane potential (ΔΨM),MCF7 cells [5],loss of mitochondrial membrane potential
